Calls of active or inactive are those of the source. The rule behind the calls is not given here.
Key:
[1] = Binding affinity to recombinant HIV1 Nef by SPR assay; set-up: species or system Human immunodeficiency virus 1
In short: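 Recombinant purified Nef was immobilized on a CM5 chip, and compound was injected over a concentration range in triplicate. Binding isotherms were fitted with a heterogeneous ligand model, and KD was taken from the kinetic constants of the higher-affinity component. No binding means none seen at >50 μM compound.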

[2] = test system: Human immunodeficiency virus 1; assay: Antiviral activity against HIV1 NL4-3 infected in TZM-bl cells incubated for 3 hrs measured after 48 hrs by luciferase reporter gene assay; type: functional, organism-based; settings: Human immunodeficiency virus 1, NL4-3, TZM-bl
In short: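 TZM-bl reporter cells carry a luciferase gene driven by the HIV-1 LTR. Cells were infected short-term with HIV-1, and Nef-dependent infectivity was read out by luciferase. IC50 was derived from this read-out.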

[3] = Cytotoxicity against human TZM-bl cells by Cell Titer Blue assay; type: cell-based
In short: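 TZM-bl reporter cells were treated with compound and viability was read by Cell Titer Blue. CC50 is the concentration giving 50% loss of viability.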

[4] = test system: Human immunodeficiency virus 1; assay: Binding affinity to recombinant HIV1 Nef N126A mutant at 10 uM by SPR assay
In short: (§1)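 Wild-type, N126A and N126Q Nef were expressed in bacteria and purified to homogeneity. Each was covalently coupled to a CM5 biosensor chip. Compound was injected at a final 10 μM, in triplicate, and binding was measured by SPR on a Biacore T100.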

[5] = test system: Human immunodeficiency virus 1; assay: Binding affinity to recombinant HIV1 Nef N126Q mutant at 10 uM by SPR assay; in short: as §1
U-87MG ATCC = assay: Inhibition of Nef-dependent HIV1 NL4-3 replication infected in human U87MG cells expressing CD4 and CXCR4 at 3 uM incubated for 1 hr measured after 4 days by immunoassay; type: cell-based; settings: Human immunodeficiency virus 1
In short: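 U87MG/CD4/CXCR4 cells received compound at 3 μM final; wild-type or ΔNef HIV-1 NL4-3 was added one hour later. Replication was measured at 4 days as p24 Gag by AlphaLISA ELISA and expressed as percent of DMSO control, mean ± S.E., n=4.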

[6] = Cytotoxicity against human U87MG cells expressing CD4 and CXCR4 up to 10 uM by Cell Titer Blue assay; type: cell-based; settings: u-87mg atcc
[7] = Tmax in C3H mouse at 10 mg/kg, po administered through solution of 5% N-methyl -2-pyrrolidone and 5% solutol in saline by LC-MS analysis; type: ADME, organism-based; settings: in vivo
In short: (§2)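 Plasma drug levels measured by LC-MS over time. Tmax, Cmax, AUClast, AUCinf, T1/2, Vss, clearance and %F were derived from the plasma concentration–time data.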

[8] = Cmax in C3H mouse at 2 mg/kg, iv by LC-MS analysis; type: ADME, organism-based; set-up: dose 2 mg/kg, route intravenous; settings: in vivo; in short: as §2
[9] = Cmax in C3H mouse at 10 mg/kg, po administered through solution of 5% N-methyl -2-pyrrolidone and 5% solutol in saline by LC-MS analysis; type: ADME, organism-based; set-up: dose 10 mg/kg, route oral; settings: in vivo; in short: as §2
[10] = AUClast in C3H mouse at 2 mg/kg, iv by LC-MS analysis; type: ADME, organism-based; set-up: dose 2 mg/kg, route intravenous, time 0 - last; settings: in vivo; in short: as §2
[11] = AUC(last) in C3H mouse at 10 mg/kg, po administered through solution of 5% N-methyl -2-pyrrolidone and 5% solutol in saline by LC-MS analysis; type: ADME, organism-based; set-up: dose 10 mg/kg, time 0 - last, route oral; settings: in vivo; in short: as §2
[12] = AUC(infinity) in C3H mouse at 2 mg/kg, iv by LC-MS analysis; type: ADME, organism-based; set-up: dose 2 mg/kg, time infinity, route intravenous; settings: in vivo; in short: as §2
[13] = AUC(infinity) in C3H mouse at 10 mg/kg, po administered through solution of 5% N-methyl -2-pyrrolidone and 5% solutol in saline by LC-MS analysis; type: ADME, organism-based; set-up: dose 10 mg/kg, route oral, time infinity; settings: in vivo; in short: as §2
[14] = Half life in C3H mouse at 2 mg/kg, iv by LC-MS analysis; type: ADME, organism-based; settings: in vivo; in short: as §2
[15] = Volume of distribution at steady state in C3H mouse at 2 mg/kg, iv by LC-MS analysis; type: ADME, organism-based; settings: in vivo, read-out: Vdss; in short: as §2
[16] = Clearance in C3H mouse at 2 mg/kg, iv by LC-MS analysis; type: ADME, organism-based; settings: in vivo; in short: as §2
[17] = Oral bioavailability in C3H mouse at 10 mg/kg administered through solution of 5% N-methyl -2-pyrrolidone and 5% solutol in saline by LC-MS analysis; type: ADME, organism-based; settings: in vivo; in short: as §2
Mus musculus [18] = assay: Acute toxicity in C3H mouse assessed as change in body weight at 100 mg/kg, po SID for 12 days; type: organism-based; settings: in vivo, 288 h
[19] = Tmax in C3H mouse at 10 mg/kg, po administered through suspension of 0.5% w/v sodium-carboxymethyl cellulose with 0.1% v/v Tween80 by LC-MS analysis; type: ADME, organism-based; settings: in vivo; in short: as §2
[20] = Cmax in C3H mouse at 10 mg/kg, po administered through suspension of 0.5% w/v sodium-carboxymethyl cellulose with 0.1% v/v Tween80 by LC-MS analysis; type: ADME, organism-based; set-up: dose 10 mg/kg, route oral; settings: in vivo; in short: as §2
[21] = AUC(last) in C3H mouse at 10 mg/kg, po administered through suspension of 0.5% w/v sodium-carboxymethyl cellulose with 0.1% v/v Tween80 by LC-MS analysis; type: ADME, organism-based; set-up: dose 10 mg/kg, route oral, time 0 - last; settings: in vivo; in short: as §2
[22] = AUC(infinity) in C3H mouse at 10 mg/kg, po administered through suspension of 0.5% w/v sodium-carboxymethyl cellulose with 0.1% v/v Tween80 by LC-MS analysis; type: ADME, organism-based; set-up: dose 10 mg/kg, route oral, time infinity; settings: in vivo; in short: as §2
Mus musculus [23] = assay: Acute toxicity in C3H mouse assessed as body condition at 100 mg/kg, po SID for 12 days; type: organism-based; settings: in vivo, 288 h
Mus musculus [24] = assay: Acute toxicity in C3H mouse assessed as overall behavior at 100 mg/kg, po SID for 12 days; type: organism-based; settings: in vivo, 288 h
Mus musculus [25] = assay: Acute toxicity in C3H mouse assessed as change in body weight at 10 mg/kg, po BID for 4 days; type: organism-based; settings: in vivo, 96 h
Mus musculus [26] = assay: Acute toxicity in C3H mouse assessed as change in body weight at 50 mg/kg, po SID for 5 days; type: organism-based; settings: in vivo, 120 h
Mus musculus [27] = assay: Acute toxicity in C3H mouse assessed as body condition at 5 mg/kg, iv SID for 4 days; type: organism-based; settings: in vivo, 96 h
Mus musculus [28] = assay: Acute toxicity in C3H mouse assessed as body condition at 10 mg/kg, po BID for 4 days; type: organism-based; settings: in vivo, 96 h
Mus musculus [29] = assay: Acute toxicity in C3H mouse assessed as body condition at 50 mg/kg, po SID for 5 days; type: organism-based; settings: in vivo, 120 h
Mus musculus [30] = assay: Acute toxicity in C3H mouse assessed as overall behavior at 5 mg/kg, iv SID for 4 days; type: organism-based; settings: in vivo, 96 h
Mus musculus [31] = assay: Acute toxicity in C3H mouse assessed as overall behavior at 10 mg/kg, po BID for 4 days; type: organism-based; settings: in vivo, 96 h
Mus musculus [32] = assay: Acute toxicity in C3H mouse assessed as overall behavior at 50 mg/kg, po SID for 5 days; type: organism-based; settings: in vivo, 120 h
Mus musculus [33] = assay: Acute toxicity in C3H mouse assessed as change in body weight at 5 mg/kg, po SID for 4 days; settings: in vivo, 96 h
[34] = test system: Human immunodeficiency virus 1; assay: Binding affinity to recombinant HIV1 Nef at >50 uM by SPR assay
Mus musculus [35] = assay: Acute toxicity in C3H mouse assessed as overall behavior at 2.5 mg/kg, iv SID for 4 days; type: organism-based; settings: in vivo, 96 h
Mus musculus [36] = assay: Acute toxicity in C3H mouse assessed as body condition at 2.5 mg/kg, po SID for 4 days; settings: in vivo, 96 h
Mus musculus [37] = assay: Acute toxicity in C3H mouse assessed as change in body weight at 2.5 mg/kg, po SID for 4 days; settings: in vivo, 96 h

SMILES | Kd [1] [µM] | IC50 [2] [µM] | CC50 [3] [µM] | Activity [4] | Activity [5] | inhibition (U-87MG ATCC) | Activity [6] | Tmax [7] [min] | Cmax [8] [ng/mL] | Cmax [9] [ng/mL] | AUC(0-t) [10] [ng·h/mL] | AUC(0-t) [11] [ng·h/mL] | AUC(0-inf) [12] [ng·h/mL] | AUC(0-inf) [13] [ng·h/mL] | half-life [14] [min] | Vd [15] [L/kg] | clearance [16] [mL/min/kg] | bioavailability [17] [%] | Tmax [19] [min] | Cmax [20] [ng/mL] | other results
NC(=S)n1nc(-c2ccc([N+](=O)[O-])cc2)c(Cc2cccc(Cl)c2)c1O | 0.15 | 3.54 | > 10 | inactive | inactive | Active | Non-toxic | 60 | 2800 | 5810 | 2960 | 18600 | 3000 | 18800 | 94.8 | 0.79 | 8.56 | 100 | 30 | 3400 | Activity (Mus musculus [18]): Non-toxic; AUC(0-t) [21]: 10700 ng·h/mL; AUC(0-inf) [22]: 11500 ng·h/mL; Activity (Mus musculus [23]): Non-toxic; Activity (Mus musculus [24]): Non-toxic
NC(=S)n1nc(-c2ccc([N+](=O)[O-])cc2)c(CCc2cccc(Cl)c2)c1O | 0.159 | 0.69 | > 10 | inactive | inactive | Active | Non-toxic | 15 | 4420 | 2370 | 2130 | 6300 | 2150 | 6430 |  | 0.83 | 13.5 | 53 | 30 | 5610 | Activity (Mus musculus [25]): Non-toxic; Activity (Mus musculus [26]): Non-toxic; AUC(0-t) [21]: 9030 ng·h/mL; AUC(0-inf) [22]: 9480 ng·h/mL; Activity (Mus musculus [27]): Non-toxic; Activity (Mus musculus [28]): Non-toxic; Activity (Mus musculus [29]): Non-toxic; Activity (Mus musculus [30]): Non-toxic; Activity (Mus musculus [31]): Non-toxic; Activity (Mus musculus [32]): Non-toxic; Activity (Mus musculus [33]): Non-toxic
O=[N+]([O-])c1ccc(-c2n[nH]c(O)c2Cc2cccc(Cl)c2)cc1 |  | > 10 | > 10 |  |  | inactive | Non-toxic |  |  |  |  |  |  |  |  |  |  |  |  |  | Activity [34]: inactive
NC(=S)n1nc(-c2ccc([N+](=O)[O-])cc2)c(/N=N/c2cccc(Cl)c2)c1O | 0.0819 | 2.53 | 10 | inactive | inactive |  |  | 30 | 3960 | 418 | 9780 | 963 | 9790 | 1020 | 128 | 0.37 | 3.41 | 2 |  |  | Activity (Mus musculus [35]): Non-toxic; Activity (Mus musculus [36]): Non-toxic; Activity (Mus musculus [37]): Non-toxic
O=[N+]([O-])c1ccc(-c2n[nH]c(O)c2CCc2cccc(Cl)c2)cc1 |  | > 10 | > 10 |  |  | inactive | Non-toxic |  |  |  |  |  |  |  |  |  |  |  |  |  | Activity [34]: inactive

Reference: ChEMBL document CHEMBL3763152, “Synthesis and evaluation of orally active small molecule HIV-1 Nef antagonists” (Bioorg Med Chem Lett, 2016)
